The full list was thinned out, with hits kept by preference.
Ec RNAP inh: E. coli RNAP inhibitors, biochemical. DNA-directed RNA polymerase subunit beta (Escherichia coli (strain K12)), P0A8V2. E. coli RNA polymerase, fluorescence transcription assay. inhibition, %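 (tested at 10 µM)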. 62,000 compounds, 0.2% hits; in the data active means inhibition above about 20%;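 further: 0% = enzyme without compound and 100% = no enzyme blank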
Target sequence (P0A8V2 whole entry, looked up): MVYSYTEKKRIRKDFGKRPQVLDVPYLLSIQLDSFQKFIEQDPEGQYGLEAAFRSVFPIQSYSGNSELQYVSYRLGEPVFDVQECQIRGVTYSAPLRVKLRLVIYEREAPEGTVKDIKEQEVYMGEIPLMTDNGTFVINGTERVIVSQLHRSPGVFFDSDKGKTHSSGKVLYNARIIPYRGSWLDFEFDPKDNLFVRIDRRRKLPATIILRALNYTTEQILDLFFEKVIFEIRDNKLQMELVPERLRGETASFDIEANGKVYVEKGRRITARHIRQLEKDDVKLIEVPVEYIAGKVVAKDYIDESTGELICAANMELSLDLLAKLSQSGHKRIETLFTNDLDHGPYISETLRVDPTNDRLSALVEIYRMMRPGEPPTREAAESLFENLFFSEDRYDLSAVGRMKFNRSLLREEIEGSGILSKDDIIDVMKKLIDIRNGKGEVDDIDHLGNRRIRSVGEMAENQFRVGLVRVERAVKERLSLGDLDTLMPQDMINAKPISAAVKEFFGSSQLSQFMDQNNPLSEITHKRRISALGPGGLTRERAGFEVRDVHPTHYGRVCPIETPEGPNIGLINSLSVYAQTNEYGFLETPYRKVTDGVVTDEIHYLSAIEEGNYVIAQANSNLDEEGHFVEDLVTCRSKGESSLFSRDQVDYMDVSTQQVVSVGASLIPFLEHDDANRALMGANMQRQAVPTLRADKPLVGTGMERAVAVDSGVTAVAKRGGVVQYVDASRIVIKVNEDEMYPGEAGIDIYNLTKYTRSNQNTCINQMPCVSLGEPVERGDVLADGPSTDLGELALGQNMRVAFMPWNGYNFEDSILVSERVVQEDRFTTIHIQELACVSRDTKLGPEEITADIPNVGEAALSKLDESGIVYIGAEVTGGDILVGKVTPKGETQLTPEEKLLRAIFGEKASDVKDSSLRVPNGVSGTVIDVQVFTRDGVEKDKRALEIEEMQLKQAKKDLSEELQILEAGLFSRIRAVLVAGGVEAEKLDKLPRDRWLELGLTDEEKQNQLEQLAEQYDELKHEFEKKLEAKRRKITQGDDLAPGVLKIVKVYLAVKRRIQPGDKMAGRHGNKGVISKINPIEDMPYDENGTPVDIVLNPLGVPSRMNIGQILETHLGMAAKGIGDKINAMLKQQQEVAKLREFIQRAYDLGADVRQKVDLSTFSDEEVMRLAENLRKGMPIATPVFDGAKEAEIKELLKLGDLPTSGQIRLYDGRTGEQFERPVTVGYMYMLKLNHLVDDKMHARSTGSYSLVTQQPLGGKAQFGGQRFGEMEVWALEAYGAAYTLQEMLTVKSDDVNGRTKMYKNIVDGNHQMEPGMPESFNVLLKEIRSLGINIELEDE
BAP1 inh: inhibitors of BAP1 deubiquitinase, primary screen, biochemical, Ub-AMC fluorescence, kinetic; Ubiquitin carboxyl-terminal hydrolase BAP1 (Homo sapiens), Q92560; 72,000 compounds, 0.48% hits; calls only at 20 µM; recombinant BAP1, Ub-AMC hydrolysis fluorescence kinetic; hits give low values;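 active means activity remaining at or below 50% of control, provided the compound also passes the data quality filters; inactive means the rest, including low values that fail the filters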;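 further: 100% = DMSO wells rate and 0% = substrate alone blank rate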
Ecoli WT expand: growth inhibitors of wild-type E. coli, primary screen, strain BW25113, expanded library, OD600; OD600 absorbance; growth inhibition, % at 100 µM; 98,000 compounds, 0.15% hits;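 active means growth inhibition above about 50% at one test dose, limit read from the data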;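 further: growth measured after 20 h incubation at 37 °C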
MMP-13 inhibitor: human MMP13 inhibitors, primary screen, biochemical, FRET peptide cleavage; inhibition, % at 4 µM; 65,000 compounds, 0.07% hits; Collagenase 3 (Homo sapiens), P45452; MMP-13 fTHP FRET cleavage, Mca fluorescence;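 active means inhibition above the mean of compound-free control plate wells plus 3 SD, cut at about 14% in these data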;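 further: 0% = DMSO wells and 100% = wells with reference MMP-13 inhibitor after basal subtraction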
AP complement: alternative complement pathway inhibitors, primary screen, biochemical, ELISA, human serum, orthogonally pooled compounds; LPS-coated ELISA, C3 deposition; tested in compound mixtures; inhibition, % at 5 µM; 62,000 compounds, 0.08% hits; AID 1235, 2008;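 active means inhibition above 30% in each of the two pooled mixtures holding the compound, so the lower value exceeds 30%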;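 further: 0% = serum in Mg-EGTA without compound and 100% = EDTA serum blank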
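Test system – human serum alternative complement pathway, C3 deposition on LPS-coated wells · Buffer or medium – diluted human serum in Mg2+-EGTA GVB++ · Compound dosing – 5 µM each compound, pools of ten, 50 µM per pool · Schedule – 1 h serum-compound exposure at 37 °C · Measured by – Anti-C3 ELISA, OD 450 nm · Read-out basis – percent inhibition of C3 deposition onto LPS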
tolC growth inh: growth inhibitors of E. coli tolC mutant, primary screen, strain BW25113 ΔtolC::kan, 384-well. 65,000 compounds, 2.2% hits. OD615. growth inhibition, % at 10 µM (by protocol). AID 573, 2007;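 active means growth inhibition at or above a cutoff equal to the mean over every tested compound plus 3 SD, cut at about 60% in these data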;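 further: growth measured after 20 h incubation at 37 °C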
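Test system: tolC-deleted E. coli BW25113 | Medium: LB with kanamycin 50 µg/mL | Compound dosing: Single concentration, 10 µM final per compound | Schedule: 37 °C, 20 h exposure | Measured by: OD at 615 nm | Evaluation: Percent growth inhibition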
BAP1 inh conf: BAP1 deubiquitinase inhibitors, hit retest, confirmation, orthogonal assay, biochemical, Ub-ethyl ester substrate, HPLC readout; 310 compounds, 8% hits; % of control activity, % at 20 µM; shares compounds with BAP1 inh; purified BAP1, Ub-ethyl ester hydrolysis; hits give low values; AID 753, 2007;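 active means percent of control activity at or below 60%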
Active calls of the source: *; i = inactive; x = no result given; + = active, no number.

SMILES	Ec RNAP inh	BAP1 inh	Ecoli WT expand	MMP-13 inhibitor	AP complement	tolC growth inh	BAP1 inh conf
O=c1[nH]c2ccc(Cl)cc2c(-c2ccccc2)c1N1CCN(c2ccccn2)CC1	8	+	-9	3	5	49	109
COC(=O)c1ccc(N2C(=O)CC(NCCc3ccc(S(N)(=O)=O)cc3)C2=O)cc1 (centres undefined)	x	i	x	x	x	x	x
O=C(CC(=O)c1cc(Cl)ccc1O)c1ccccc1	-2	i	18	0	22	97*	x
CC1=C(C(=O)OC(C)C)C(c2coc3ccc(Cl)cc3c2=O)C2=C(CCCC2=O)N1 (centres undefined)	x	i	x	x	x	x	x
NC(=O)c1ccccc1N/C=C/C(=O)c1ccco1	6	+	20	-36	25	0	89
CCCn1c2c(c(O)c(C(=O)Nc3ncccc3C)c1=O)CCCC2	3	+	1	6	8	50	97
COC(=O)c1ccccc1NC(=O)c1sc(=S)n(C)c1N	13	+	-2	2	3	3	51*
Cc1nc(N2CCN(c3ccccc3)CC2)nc2c1C(=O)CC(c1ccccc1)C2 (centres undefined)	6	+	-14	-3	5	6	60
CCOC(=O)CSc1nc2cc(C)ccc2cc1C#N	9	i	-4	-2	-9	14	x
O=C(Oc1ccc(OC(=O)c2ccc3c(c2)C(=O)N(c2ccccn2)C3=O)cc1)c1ccc2c(c1)C(=O)N(c1ccccn1)C2=O	x	i	x	x	x	x	x
CCOC(=O)N1CCN(c2ncnc3c2cnn3-c2ccc(OC)cc2)CC1	18	i	x	-9	x	0	99
COc1ccc(N(CC(=O)Nc2ccc(F)c(Cl)c2)S(=O)(=O)c2c(C)noc2C)cc1	-15	+	-10	2	13	-23	153
CCCC1C2CN(C(C)C)CC=C2C(C#N)=C(N)C1(C#N)C#N (centres undefined)	-3	+	3	-67	11	-1	94
CCOC(=O)c1ccc(OCC(=O)c2ccc(O)cc2O)cc1	0	+	-6	4	18	33	97
Cc1cc(C(=O)COc2cccc(-n3cnnn3)c2)c(C)n1-c1ccccc1	3	x	-12	-2	-8	23	x
COc1cccc2cc(-c3nc4ccccc4[nH]3)c(=Nc3cccc(C)c3)oc12	x	i	x	x	x	x	x
CCOC(=O)c1c(NC(=O)c2nn(CC)cc2Br)c(C#N)nn1-c1ccccc1	1	+	-11	-8	15	10	99
Cc1ccc2oc(-c3ccccc3)nc2c1	x	x	2	x	x	x	x
O=C1c2cccc3cccc(c23)C(=O)N1CCN1CCN(C(=O)C23CC4CC(CC(C4)C2)C3)CC1	x	i	x	x	x	x	x
C=CCc1ccccc1OCCn1ccnc1	12	+	8	4	12	8	118
c1ccc2c(-c3nc(C4CCCCC4)no3)cc(-c3ccncc3)nc2c1	7	+	-10	0	6	20	90
Cc1cc(NS(=O)(=O)c2ccc(NC(=O)c3cnc4scc(C)n4c3=O)cc2)nc(C)n1	6	+	4	2	6	10	92
Cc1cc(C)n2c(SCc3ccc(C#N)cc3)nnc2n1	0	i	6	0	19	-3	x
CCN1CCN(c2cc3c(cc2F)c(=O)c(C(=O)O)cn3C2CC2)CC1	7	i	x	-84	19	5	x
Cc1cc(N2CCN(C(=O)c3ccco3)CC2)nc(-c2ccccc2)n1	4	i	x	-6	-4	5	x
SMILES	Ec RNAP inh	BAP1 inh	Ecoli WT expand	MMP-13 inhibitor	AP complement	tolC growth inh	BAP1 inh conf
Cc1ccc2oc(-c3cc(NC(=O)c4cccc([N+](=O)[O-])c4)ccc3Cl)nc2c1	x	i	x	x	x	x	x
Cc1ccc([N+](=O)[O-])cc1N1C(=O)C2C3C=CC(C4CC34)C2C1=O (centres undefined)	x	i	x	x	x	x	x
CCCCCSc1nc2c(cnn2-c2ccccc2)c(=O)[nH]1	6	+	-7	2	4	-6	91
COc1ccccc1N1CCN(C(=O)CSc2nc(-c3ccco3)cc(C(F)(F)F)n2)CC1	5	+	-3	-1	19	28	109
O=c1oc(-c2cc3ccccc3o2)nc2sc3c(c12)CCCC3	-4	+	-13	9	-13	-3	66
CCOc1ccccc1Oc1coc2cc(O)ccc2c1=O	5	+	7	-28	7	12	132
NC(=O)c1cc(-c2cccnc2)no1	x	i	x	x	x	x	x
CCOC(=O)CSc1nc2cc(OC)ccc2cc1C#N	4	+	-2	-16	-15	20	118
CC(O)C(=O)C12CC3CC(CC(C3)C1)C2 (centres undefined)	x	i	x	x	x	x	x
Oc1ccc(Cl)cc1-c1cc(-c2cccc(Br)c2)n[nH]1	x	x	-8	x	x	x	x
Cn1c(-c2c(N)n(C3CCCC3)c3nc4ccccc4nc23)nc2ccccc21	-7	+	-8	-8	-8	41	160
CSc1nnc2c3cc(C)ccc3n(Cc3ccccc3)c2n1	6	+	-6	1	-4	12	77
Cc1nc(N2CCN(c3ccccc3)CC2)nc2c1C(=O)CC(C)C2 (centres undefined)	5	i	1	3	-3	46	x
CCOc1ccc(S(=O)(=O)n2cnc3cc(C)c(C)cc32)cc1	3	i	-4	1	-6	42	x
Cc1ccc(NC(=O)c2cnc3scc(C)n3c2=O)c(C)c1	4	+	x	7	3	-3	i
Clc1ccc(OCCSc2nnnn2C2CCCCC2)cc1	x	x	1	x	x	x	x
Cc1ccc(C)c(N2CCN(C(=O)CCCn3c(=S)[nH]c4cc5c(cc4c3=O)OCO5)CC2)c1	-4	+	-10	2	11	39	63
Cc1ccc(C(=O)Nc2sc3c(c2C(=O)O)CCCCC3)o1	7	i	-8	-1	-10	20	x
O=C(NNC(=S)NC(=O)c1cccnc1)c1ccc(Cl)cc1	x	x	74*	x	x	x	x
O=C(CN(C(=O)CNC(=O)c1ccco1)c1ccc2c(c1)OCO2)NC1CCCCC1	-4	i	5	-1	-14	6	x
CCn1c(=O)c(C(=O)NCCc2ccccc2)c(O)c2ccccc21	3	+	6	-3	11	31	104
COc1ccc(S(=O)(=O)Nc2ccccc2C(=O)NCc2ccco2)cc1	2	+	2	-8	-8	8	103
